Measurements taken from ChEMBL document CHEMBL5126625, “Discovery of AZD4831, a Mechanism-Based Irreversible Inhibitor of Myeloperoxidase, As a Potential Treatment for Heart Failure with Preserved Ejection Fraction” (J Med Chem, 2022).
Converted amounts (≈) assume the structure as drawn.

Experiments:
[1] = biological target: Cytochrome P450 2C9 (Homo sapiens, UniProt P11712); assay: Inhibition of human recombinant CYP2C9 using coumarin as substrate preincubated with enzyme for 10 mins followed by NADPH addition and measured after 20 to 50 mins by fluorescence based method
Sequence of Cytochrome P450 2C9 (P11712 whole entry): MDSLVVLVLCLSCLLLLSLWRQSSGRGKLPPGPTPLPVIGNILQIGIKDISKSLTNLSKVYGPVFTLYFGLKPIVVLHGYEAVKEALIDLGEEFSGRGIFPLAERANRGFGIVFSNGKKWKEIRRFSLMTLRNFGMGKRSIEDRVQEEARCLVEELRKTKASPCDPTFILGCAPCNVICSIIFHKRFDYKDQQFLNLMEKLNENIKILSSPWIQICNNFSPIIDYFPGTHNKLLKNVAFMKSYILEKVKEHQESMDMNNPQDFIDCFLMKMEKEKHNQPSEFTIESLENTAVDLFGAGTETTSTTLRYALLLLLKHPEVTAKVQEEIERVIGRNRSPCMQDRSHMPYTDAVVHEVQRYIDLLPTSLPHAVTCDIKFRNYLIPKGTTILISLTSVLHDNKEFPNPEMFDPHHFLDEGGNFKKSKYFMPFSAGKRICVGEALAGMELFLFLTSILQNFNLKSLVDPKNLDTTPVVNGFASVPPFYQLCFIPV

[2] = Toxicity in dog assessed as body weight by 9 months toxicology study; parameters: species or system Canis lupus familiaris; conditions: in vivo, 6570 h
In short: (§1)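 Pivotal 9-month repeat-dose toxicology study in dogs at doses up to 100 mg/kg/day, with food consumption, body weight and pathology monitored.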

[3] = Oral bioavailability in Beagle dog measured up to 24 hrs by LC-MS/MS analysis; type: ADME, organism-based, Canis lupus familiaris; conditions: in vivo
[4] = Toxicity in male rat assessed as NOAEL by 6 months toxicology study; conditions: in vivo, 4380 h
In short: (§2)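 Pivotal 6-month repeat-dose toxicology study in rats with daily dosing up to 125 mg/kg/day. Males and females were assessed separately, and a NOAEL was assigned for each sex.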

[5] = Apparent permeability of the compound across apical to basolateral side in human Caco-2 cells at 10 uM by LC-MS/MS analysis
[6] = biological target: Voltage-gated inwardly rectifying potassium channel KCNH2 (Homo sapiens, UniProt Q12809)
Sequence of Voltage-gated inwardly rectifying potassium channel KCNH2 (Q12809 whole entry): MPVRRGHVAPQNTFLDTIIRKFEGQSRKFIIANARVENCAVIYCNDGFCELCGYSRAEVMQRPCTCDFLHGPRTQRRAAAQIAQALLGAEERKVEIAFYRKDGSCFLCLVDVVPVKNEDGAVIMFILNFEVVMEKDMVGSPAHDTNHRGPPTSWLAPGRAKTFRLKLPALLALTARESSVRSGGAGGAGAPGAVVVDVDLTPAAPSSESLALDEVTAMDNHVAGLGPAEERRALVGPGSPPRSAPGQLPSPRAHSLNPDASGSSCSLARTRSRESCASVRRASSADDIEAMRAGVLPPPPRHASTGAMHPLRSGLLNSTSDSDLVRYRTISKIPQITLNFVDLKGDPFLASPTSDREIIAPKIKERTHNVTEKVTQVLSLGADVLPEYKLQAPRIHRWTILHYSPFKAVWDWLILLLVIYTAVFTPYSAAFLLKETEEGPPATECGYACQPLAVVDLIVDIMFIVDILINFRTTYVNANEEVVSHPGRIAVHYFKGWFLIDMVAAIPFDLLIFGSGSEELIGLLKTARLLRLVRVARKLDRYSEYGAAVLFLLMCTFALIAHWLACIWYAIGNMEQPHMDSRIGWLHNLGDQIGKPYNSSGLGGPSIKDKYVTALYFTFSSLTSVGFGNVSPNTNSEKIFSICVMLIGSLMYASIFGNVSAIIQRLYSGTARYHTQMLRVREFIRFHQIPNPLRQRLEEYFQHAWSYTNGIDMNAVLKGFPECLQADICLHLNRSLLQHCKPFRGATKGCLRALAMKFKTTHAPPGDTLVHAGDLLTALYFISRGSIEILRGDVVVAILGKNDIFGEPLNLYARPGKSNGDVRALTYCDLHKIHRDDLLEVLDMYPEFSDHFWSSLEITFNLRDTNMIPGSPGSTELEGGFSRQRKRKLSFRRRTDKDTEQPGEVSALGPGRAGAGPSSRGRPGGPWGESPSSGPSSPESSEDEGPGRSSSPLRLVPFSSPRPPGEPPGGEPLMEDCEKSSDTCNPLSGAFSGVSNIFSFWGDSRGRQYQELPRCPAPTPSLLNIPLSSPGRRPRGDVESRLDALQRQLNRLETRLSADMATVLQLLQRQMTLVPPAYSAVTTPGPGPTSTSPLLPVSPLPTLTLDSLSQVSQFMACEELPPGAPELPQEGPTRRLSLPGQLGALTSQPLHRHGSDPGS

[7] = biological target: Cytochrome P450 2C19 (Homo sapiens, UniProt P33261); assay: Inhibition of human recombinant CYP2C19 using coumarin as substrate preincubated with enzyme for 10 mins followed by NADPH addition and measured after 20 to 50 mins by fluorescence based method
Sequence of Cytochrome P450 2C19 (P33261 whole entry): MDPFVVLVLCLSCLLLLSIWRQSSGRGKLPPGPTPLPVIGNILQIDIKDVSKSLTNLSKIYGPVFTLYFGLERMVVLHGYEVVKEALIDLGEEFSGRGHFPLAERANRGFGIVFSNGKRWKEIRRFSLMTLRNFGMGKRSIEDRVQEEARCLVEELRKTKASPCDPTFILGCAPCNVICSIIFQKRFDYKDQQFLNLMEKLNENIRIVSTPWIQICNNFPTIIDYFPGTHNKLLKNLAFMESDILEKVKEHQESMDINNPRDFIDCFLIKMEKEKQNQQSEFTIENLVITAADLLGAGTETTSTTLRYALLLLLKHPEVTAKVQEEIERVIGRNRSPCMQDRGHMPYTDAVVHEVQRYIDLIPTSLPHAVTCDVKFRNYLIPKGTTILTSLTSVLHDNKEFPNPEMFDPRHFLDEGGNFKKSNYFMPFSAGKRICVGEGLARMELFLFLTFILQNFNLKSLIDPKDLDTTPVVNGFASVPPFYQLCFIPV

[8] = Oral bioavailability in Wistar Han rat measured up to 24 hrs by LC-MS/MS analysis; type: ADME, organism-based; conditions: in vivo
[9] = Lipophilicity, log D of the compound; conditions: octanol/water
[10] = biological target: Cytochrome P450 2D6 (Homo sapiens, UniProt P10635); assay: Inhibition of CYP2D6 (unknown origin) using coumarin as substrate preincubated with enzyme for 10 mins followed by NADPH addition and measured after 20 to 50 mins by fluorescence based method
Sequence of Cytochrome P450 2D6 (P10635 whole entry): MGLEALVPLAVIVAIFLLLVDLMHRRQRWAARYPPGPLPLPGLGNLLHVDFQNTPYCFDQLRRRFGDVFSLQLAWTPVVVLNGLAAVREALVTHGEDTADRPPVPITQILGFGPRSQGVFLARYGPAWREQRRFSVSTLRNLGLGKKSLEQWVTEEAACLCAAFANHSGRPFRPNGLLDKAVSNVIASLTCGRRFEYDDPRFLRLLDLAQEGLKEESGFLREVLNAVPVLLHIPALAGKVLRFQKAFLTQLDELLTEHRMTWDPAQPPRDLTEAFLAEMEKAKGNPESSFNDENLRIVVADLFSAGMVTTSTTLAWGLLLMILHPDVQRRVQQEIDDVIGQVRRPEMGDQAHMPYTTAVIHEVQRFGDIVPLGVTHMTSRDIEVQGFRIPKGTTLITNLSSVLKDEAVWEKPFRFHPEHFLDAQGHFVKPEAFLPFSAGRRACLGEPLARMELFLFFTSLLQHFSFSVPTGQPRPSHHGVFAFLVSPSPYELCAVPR

[11] = Drug uptake in human hepatocytes assessed as covalent binding measured per mg protein; type: ADME, cell-based, Hepatocyte
In short: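 [14C]-labelled compound incubated with human hepatocytes; covalently bound radioactivity expressed as pmol per mg protein.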

[12] = physchem; conditions: phosphate buffer, pH 7.4
[13] = Toxicity in rat bone marrow by micronucleus test
[14] = Toxicity in dog assessed as NOAEL by 9 months toxicology study; parameters: species or system Canis lupus familiaris; conditions: in vivo, 6570 h
In short: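 Pivotal 9-month repeat-dose toxicology study in dogs with daily dosing up to 100 mg/kg/day. Endpoints included food consumption, body weight and pathology. The NOAEL was assigned from these findings.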

[15] = biological target: Cytochrome P450 3A4 (Homo sapiens, UniProt P08684)
Sequence of Cytochrome P450 3A4 (P08684 whole entry): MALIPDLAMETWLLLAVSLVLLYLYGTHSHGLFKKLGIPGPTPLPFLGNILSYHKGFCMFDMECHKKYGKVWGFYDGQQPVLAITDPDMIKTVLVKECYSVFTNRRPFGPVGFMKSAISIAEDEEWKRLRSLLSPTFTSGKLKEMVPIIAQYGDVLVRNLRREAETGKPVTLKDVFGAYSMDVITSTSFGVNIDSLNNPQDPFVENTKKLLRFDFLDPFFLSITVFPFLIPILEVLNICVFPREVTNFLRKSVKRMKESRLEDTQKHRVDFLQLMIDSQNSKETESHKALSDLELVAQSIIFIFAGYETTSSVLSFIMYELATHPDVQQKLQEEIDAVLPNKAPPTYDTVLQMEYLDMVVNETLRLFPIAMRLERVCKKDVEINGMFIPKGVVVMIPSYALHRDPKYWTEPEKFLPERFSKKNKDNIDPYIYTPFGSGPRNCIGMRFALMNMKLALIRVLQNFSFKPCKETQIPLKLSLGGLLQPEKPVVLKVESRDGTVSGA

[16] = biological target: T1, Cytochrome P450 1A2 (Homo sapiens, UniProt P05177); assay: Inhibition of human recombinant CYP1A2 using coumarin as substrate preincubated with enzyme for 10 mins followed by NADPH addition and measured after 20 to 50 mins by fluorescence based method
T1 sequence (P05177 whole entry): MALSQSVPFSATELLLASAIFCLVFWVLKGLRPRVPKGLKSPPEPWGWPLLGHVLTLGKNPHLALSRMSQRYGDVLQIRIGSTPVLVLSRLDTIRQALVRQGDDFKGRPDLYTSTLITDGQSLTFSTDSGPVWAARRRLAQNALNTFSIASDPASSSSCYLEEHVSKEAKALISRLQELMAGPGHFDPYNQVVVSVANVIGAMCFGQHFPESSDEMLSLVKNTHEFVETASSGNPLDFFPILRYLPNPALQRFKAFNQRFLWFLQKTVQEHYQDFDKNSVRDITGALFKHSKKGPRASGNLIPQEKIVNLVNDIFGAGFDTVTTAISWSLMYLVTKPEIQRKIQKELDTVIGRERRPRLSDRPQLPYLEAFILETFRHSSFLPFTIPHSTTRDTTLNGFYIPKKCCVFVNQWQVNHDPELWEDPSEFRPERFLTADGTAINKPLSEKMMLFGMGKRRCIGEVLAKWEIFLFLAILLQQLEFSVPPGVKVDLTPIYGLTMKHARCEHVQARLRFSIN

[17] = system: Mus musculus; assay: In vivo inhibition of MPO in peritoneal lavage of zymosan-induced neutrophilic peritonitis BALB/c mouse model at 0.01 to 10 umol/kg, po administered 2 hrs prior to zymosan injection and measured after 2 hrs by chemiluminescence assay; type: functional, organism-based; conditions: dose 0.01-10 µmol/kg, time 4.0 hrs, DDE = dose-dependent effect
In short: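 BALB/c mice given 10, 1, 0.1 or 0.01 µmol/kg orally 2 h before intraperitoneal zymosan. Peritoneal lavage collected 2 h later and peroxidase activity quantified by chemiluminescence; neutrophils dominate the infiltrate, so activity attributed to MPO.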

[18] = Toxicity in dog assessed as food intake by 9 months toxicology study; parameters: species or system Canis lupus familiaris; conditions: in vivo, 6570 h; in short: as §1
[19] = Toxicity in female rat assessed as NOAEL by 6 months toxicology study; conditions: in vivo, 4380 h; in short: as §2

With C[C@@H](N)c1cc(Cl)ccc1Cn1c(=S)[nH]c(=O)c2[nH]ccc21 the IC50 [1] was greater than 30 µM, the Activity [2] was “Non-Toxic” and the bioavailability [3] was 52%. It also gave an NOAEL [4] of 125 mg/kg/day, a Papp A→B at 10 µM [5] of 11 ×10⁻⁶ cm/s and an IC50 [6] of 21 µM. The IC50 [7] was greater than 30 µM, the bioavailability [8] was 61% and the logD [9] was 1.2. For the same molecule, the IC50 [10] was greater than 30 µM, the Drug uptake [11] was 56 pmol and the solubility thermodynamic at 18 h [12] was 270 µM (≈ 90.4 µg/mL). The Activity [13] was “Non-Toxic”, the NOAEL [14] was 100 mg/kg/day and the IC50 [15] was 6 µM. For the same molecule, the IC50 [16] was greater than 30 µM, the inhibition [17] was “Dde” and the Activity [18] was “Non-Toxic”. For the same molecule, the NOAEL [19] was 125 mg/kg/day.
